Experiments:
[1] = molecular target: Dual specificity tyrosine-phosphorylation-regulated kinase 1A (Homo sapiens) (UniProt Q13627); assay: Inhibition of N-terminal His-tagged human Dyrk1A (126 to 490 residues) expressed in Escherichia coli BL21 (DE3) cells at 10 uM using Woodtide as substrate assessed as remaining enzyme activity after 10 mins in presence of [gamma-32P]-ATP by microbeta scintillation counting method
In short: (§1)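 Recombinant DYRK1A kinase assay with Woodtide as the peptide substrate and ATP at 100 μM. Each compound was tested at two concentrations, 1 μM and 10 μM. Results are given as the percentage of DYRK1A activity remaining relative to the uninhibited enzyme.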

[2] = molecular target: Dual specificity tyrosine-phosphorylation-regulated kinase 1A (Homo sapiens) (UniProt Q13627); assay: Inhibition of N-terminal His-tagged human Dyrk1A (126 to 490 residues) expressed in Escherichia coli BL21 (DE3) cells at 1 uM using Woodtide as substrate assessed as remaining enzyme activity after 10 mins in presence of [gamma-32P]-ATP by microbeta scintillation counting method; in short: as §1

Structure (SMILES)	Activity [1] [%]	Activity [2] [%]
O=C(Nc1ccc(O)cc1)c1cncc2nnc(-c3ccc(O)cc3)n12	99	99
Nc1nc2ccc(-c3ccc(O)cc3)cc2n1-c1ccc(O)cc1	43	74
CC(=O)Nc1nc2ccc(-c3ccc(O)cc3)cc2n1-c1ccc(O)cc1	107	106
O=C(Nc1cccc(O)c1)c1cncc2nnc(-c3ccc(O)cc3)n12	102	104
Oc1ccc2c(c1)CNc1cc(O)ccc1N2	113	104
Oc1ccc(-c2ccc(-c3cc(-c4ccc(O)cc4)n[nH]3)nc2)cc1	98	110
Oc1ccc(-c2nnc3cncc(OCCc4cccc(O)c4)n23)cc1	91	94
Oc1ccc(-c2nc[nH]c2-c2ccc(O)cc2)cc1	79	100
Oc1ccc(-c2cnc3[nH]cc(-c4ccc(O)cc4)c3c2)cc1	3.3	3.3
Oc1ccc(-c2ccnc(-c3cc(-c4ccc(O)cc4)n[nH]3)c2)cc1	9	64
Oc1ccc(-c2cnc3nccc(-c4ccc(O)cc4)c3c2)cc1	30	67
Oc1ccc(-c2ccnc(-c3cc(-c4ccc(O)cc4)ccn3)c2)cc1	83	90
Oc1ccc(CCOc2cncc3nnc(-c4ccc(O)cc4)n23)cc1	99	94

Source: ChEMBL document CHEMBL4261638, “Synthesis and in vitro evaluation of diverse heterocyclic diphenolic compounds as inhibitors of DYRK1A” (Bioorg Med Chem, 2018)
